Laboratory results published in article PMC2077835 (Drug metabolism and disposition: the biological fate of …, 2006).

Columns and labels:
CYP2D6 = CYP2D6 (Homo sapiens, UniProt P10635); experiment: DB289 consumption by recombinant CYP2D6; type: in vitro ADME; settings: 3.0 μM DB289, 50 pmol/ml P450, 15 min
How it was run: (§1)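 Baculovirus-insect-cell Supersomes coexpressing human P450 with NADPH-P450 reductase; the CYP2E1 enzyme also had cytochrome b5. 3.0 μM substrate, 50 pmol/ml P450 (100 pmol/ml for CYP2C8 and CYP2C9), in 100 mM phosphate pH 7.4 with 3.3 mM MgCl2 and 1 mM NADPH, 37°C, 15 min. Quenched in ice-cold acidified acetonitrile with deuterated internal standard, then LC/MS/MS. Percent consumed relative to 0 min; control Supersomes; duplicates.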

[1] = DB289 consumption in 10 individual HLM samples, correlation analysis; type: in vitro ADME, human; settings: 0.3 μM DB289
How it was run: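 Ten individual human liver microsome samples, each characterised by the supplier for P450 marker activities. Standard NADPH incubations at 37°C began with 0.3 μM substrate. Rate of disappearance measured by LC/MS/MS and plotted against each P450 marker activity. Pearson r calculated; p < 0.05 taken as significant.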

recombinant human CYP3A5 = recombinant human CYP3A5 (Homo sapiens, UniProt P20815); experiment: DB289 consumption by recombinant CYP3A5; type: in vitro ADME; settings: 3.0 μM DB289, 50 pmol/ml P450, 15 min
Sequence of recombinant human CYP3A5 (P20815 whole entry): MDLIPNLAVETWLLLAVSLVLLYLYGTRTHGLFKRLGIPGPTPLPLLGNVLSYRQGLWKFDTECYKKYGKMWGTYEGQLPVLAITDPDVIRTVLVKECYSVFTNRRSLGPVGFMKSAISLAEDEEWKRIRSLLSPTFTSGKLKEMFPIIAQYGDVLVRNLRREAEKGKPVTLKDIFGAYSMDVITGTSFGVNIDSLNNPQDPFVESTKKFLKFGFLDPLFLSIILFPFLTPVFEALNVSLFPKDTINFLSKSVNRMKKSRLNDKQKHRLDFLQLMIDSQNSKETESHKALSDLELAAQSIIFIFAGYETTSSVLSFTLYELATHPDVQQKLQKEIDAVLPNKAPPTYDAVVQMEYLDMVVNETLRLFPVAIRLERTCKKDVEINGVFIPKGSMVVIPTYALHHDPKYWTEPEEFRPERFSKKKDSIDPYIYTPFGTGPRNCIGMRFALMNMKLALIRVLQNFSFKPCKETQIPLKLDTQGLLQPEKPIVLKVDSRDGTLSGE
How it was run: as §1

CYP2A6 [2] = target: T1, CYP2A6 (Homo sapiens, UniProt P11509); experiment: Inhibition of P450 activities by DB289: coumarin 7-hydroxylation; type: in vitro ADME; settings: 3.0 μM DB289, pooled HLMs 0.25 mg/ml
T1 sequence (P11509 whole entry): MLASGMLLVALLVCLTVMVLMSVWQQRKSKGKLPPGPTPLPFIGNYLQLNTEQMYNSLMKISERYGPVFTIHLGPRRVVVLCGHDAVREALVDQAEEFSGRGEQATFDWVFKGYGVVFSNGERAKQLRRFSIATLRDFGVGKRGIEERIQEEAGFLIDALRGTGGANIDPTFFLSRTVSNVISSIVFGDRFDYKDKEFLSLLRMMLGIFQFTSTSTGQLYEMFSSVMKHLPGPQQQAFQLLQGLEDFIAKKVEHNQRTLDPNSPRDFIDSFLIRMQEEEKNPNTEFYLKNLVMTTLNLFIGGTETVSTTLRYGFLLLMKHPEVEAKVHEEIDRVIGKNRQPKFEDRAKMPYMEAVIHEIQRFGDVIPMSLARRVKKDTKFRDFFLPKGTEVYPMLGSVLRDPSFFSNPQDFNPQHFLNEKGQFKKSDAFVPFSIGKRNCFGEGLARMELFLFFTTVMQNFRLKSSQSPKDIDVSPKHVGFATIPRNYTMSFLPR
How it was run: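 Test compound (3.0 μM) was preincubated 0 and 15 min with pooled microsomes (0.25 mg/ml) and 2 mM NADPH (final concentrations). A P450-selective marker substrate was then added and marker activity measured. Reference selective chemical inhibitors were run for comparison (none for CYP4A11). Solvent-only controls.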

CYP2A6 [3] = target: T1, CYP2A6; experiment: DB289 consumption by recombinant CYP2A6; type: in vitro ADME; settings: 3.0 μM DB289, 50 pmol/ml P450, 15 min
How it was run: as §1

[4] = target: recombinant human CYP2C18 (Homo sapiens, UniProt P33260); experiment: DB289 consumption by recombinant CYP2C18; type: in vitro ADME; settings: 3.0 μM DB289, 50 pmol/ml P450, 15 min
Sequence of recombinant human CYP2C18 (P33260 26-490): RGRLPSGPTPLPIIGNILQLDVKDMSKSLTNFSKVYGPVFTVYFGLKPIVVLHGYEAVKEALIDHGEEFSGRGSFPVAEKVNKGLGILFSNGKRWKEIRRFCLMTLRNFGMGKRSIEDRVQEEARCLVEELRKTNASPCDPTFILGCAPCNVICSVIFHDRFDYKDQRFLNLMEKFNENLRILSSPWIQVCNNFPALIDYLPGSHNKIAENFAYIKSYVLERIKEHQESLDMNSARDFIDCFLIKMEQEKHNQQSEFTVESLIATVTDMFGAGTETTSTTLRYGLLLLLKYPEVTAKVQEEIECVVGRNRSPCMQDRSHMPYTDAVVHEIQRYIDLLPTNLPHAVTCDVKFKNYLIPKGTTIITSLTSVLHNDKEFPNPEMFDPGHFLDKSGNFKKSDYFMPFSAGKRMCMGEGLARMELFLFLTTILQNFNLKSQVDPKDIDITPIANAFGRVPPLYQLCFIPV

CYP2J2 = target: T2, CYP2J2 (Homo sapiens, UniProt P51589); experiment: DB289 consumption by recombinant CYP2J2; type: in vitro ADME; settings: 3.0 μM DB289, 50 pmol/ml P450, 15 min
T2 sequence (P51589 1-502): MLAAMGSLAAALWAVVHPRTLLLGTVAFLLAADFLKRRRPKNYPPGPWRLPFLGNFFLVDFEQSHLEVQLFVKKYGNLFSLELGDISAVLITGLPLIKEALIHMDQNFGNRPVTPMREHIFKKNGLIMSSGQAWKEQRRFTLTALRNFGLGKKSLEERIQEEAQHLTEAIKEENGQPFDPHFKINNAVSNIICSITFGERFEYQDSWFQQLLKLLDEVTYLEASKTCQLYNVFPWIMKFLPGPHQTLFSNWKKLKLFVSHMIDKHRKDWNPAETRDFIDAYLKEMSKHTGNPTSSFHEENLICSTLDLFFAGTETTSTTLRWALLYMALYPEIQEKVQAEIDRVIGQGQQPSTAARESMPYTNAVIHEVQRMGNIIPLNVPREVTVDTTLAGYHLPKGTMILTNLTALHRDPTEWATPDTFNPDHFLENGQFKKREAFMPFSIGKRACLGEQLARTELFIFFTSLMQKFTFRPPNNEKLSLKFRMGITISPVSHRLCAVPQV
How it was run: (§2)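 A second recombinant panel (Supersomes; the CYP2J2, CYP3A7 and CYP4F forms coexpressed with reductase and cytochrome b5). Each enzyme was incubated alone with 3.0 μM substrate and NADPH in pH 7.4 phosphate/MgCl2 at 37°C for 15 min. Acetonitrile quench with internal standard, centrifugation, LC/MS/MS. Percent consumed normalised to 0 min. Control Supersomes; means of duplicates.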

[5] = ref Fitzpatrick et al., 2004; cited from earlier work
recombinant human CYP2B6 = recombinant human CYP2B6 (Homo sapiens, UniProt P20813); experiment: DB289 consumption by recombinant CYP2B6; type: in vitro ADME; settings: 3.0 μM DB289, 50 pmol/ml P450, 15 min
Sequence of recombinant human CYP2B6 (P20813 whole entry): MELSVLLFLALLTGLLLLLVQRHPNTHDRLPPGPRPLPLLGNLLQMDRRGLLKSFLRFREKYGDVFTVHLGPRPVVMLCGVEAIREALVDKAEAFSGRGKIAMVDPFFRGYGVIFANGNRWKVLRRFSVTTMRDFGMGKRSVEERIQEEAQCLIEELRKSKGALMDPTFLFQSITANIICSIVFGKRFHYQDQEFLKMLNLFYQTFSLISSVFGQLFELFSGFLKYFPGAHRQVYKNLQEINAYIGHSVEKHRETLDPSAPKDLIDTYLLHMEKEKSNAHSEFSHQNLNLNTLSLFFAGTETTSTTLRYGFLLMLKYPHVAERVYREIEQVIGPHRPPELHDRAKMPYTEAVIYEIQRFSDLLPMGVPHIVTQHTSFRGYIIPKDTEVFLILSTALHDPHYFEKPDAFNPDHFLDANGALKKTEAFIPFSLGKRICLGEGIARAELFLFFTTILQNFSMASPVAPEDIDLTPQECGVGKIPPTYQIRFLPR
How it was run: as §1

recombinant CYP4F2 = target: T3, recombinant CYP4F2 (Homo sapiens, UniProt P78329); experiment: DB289 consumption by recombinant CYP4F2; type: in vitro ADME; settings: 3.0 μM DB289, 50 pmol/ml P450, 15 min
T3 sequence (P78329 5-520): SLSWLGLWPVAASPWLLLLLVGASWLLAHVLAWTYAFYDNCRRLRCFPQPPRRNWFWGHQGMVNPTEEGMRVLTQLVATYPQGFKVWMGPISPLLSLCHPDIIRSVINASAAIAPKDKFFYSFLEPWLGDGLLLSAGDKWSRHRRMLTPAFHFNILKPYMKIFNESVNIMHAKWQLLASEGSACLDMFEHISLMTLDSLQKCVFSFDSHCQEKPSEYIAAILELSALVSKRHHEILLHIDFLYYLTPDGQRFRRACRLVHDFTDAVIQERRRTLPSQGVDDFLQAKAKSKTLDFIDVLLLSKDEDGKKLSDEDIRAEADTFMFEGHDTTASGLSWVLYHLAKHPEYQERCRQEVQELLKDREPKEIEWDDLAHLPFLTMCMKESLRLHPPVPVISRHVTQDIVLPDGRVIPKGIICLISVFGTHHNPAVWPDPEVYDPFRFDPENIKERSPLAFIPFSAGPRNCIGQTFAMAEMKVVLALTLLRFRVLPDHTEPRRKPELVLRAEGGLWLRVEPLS
How it was run: as §2

recombinant human CYP1A2 = recombinant human CYP1A2 (Homo sapiens, UniProt P05177); experiment: DB289 consumption by recombinant CYP1A2; type: in vitro ADME; settings: 3.0 μM DB289, 50 pmol/ml P450, 15 min
Sequence of recombinant human CYP1A2 (P05177 2-516 limits assumed): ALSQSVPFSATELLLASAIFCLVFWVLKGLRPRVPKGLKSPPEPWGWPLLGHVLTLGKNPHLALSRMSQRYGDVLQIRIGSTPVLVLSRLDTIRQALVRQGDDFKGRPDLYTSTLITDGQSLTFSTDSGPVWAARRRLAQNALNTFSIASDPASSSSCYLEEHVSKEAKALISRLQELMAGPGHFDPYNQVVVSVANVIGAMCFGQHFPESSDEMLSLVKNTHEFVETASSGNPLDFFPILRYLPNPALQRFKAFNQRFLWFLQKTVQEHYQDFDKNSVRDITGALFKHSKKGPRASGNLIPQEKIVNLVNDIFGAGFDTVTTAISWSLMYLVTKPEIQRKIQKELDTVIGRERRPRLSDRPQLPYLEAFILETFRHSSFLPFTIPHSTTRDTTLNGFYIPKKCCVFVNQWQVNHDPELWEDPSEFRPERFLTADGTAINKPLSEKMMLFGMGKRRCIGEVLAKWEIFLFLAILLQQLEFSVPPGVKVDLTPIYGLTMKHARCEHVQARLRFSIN
How it was run: as §1

[6] = Incubation of DB289 with pooled human liver microsomes; type: in vitro ADME; settings: 15 μM DB289, 0.2 mg/ml HLMs, NADPH
How it was run: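 Pooled liver microsomes (50 donors, mixed gender) at 0.2 mg/ml with 15 μM substrate in a 1 ml mix, equilibrated 5 min at 37°C, then started with NADPH. Aliquots taken at 0, 5, 15, 30 and 120 min into ice-cold acetonitrile. LC/UV at 359 nm against an external 0.1–15 μM calibration; metabolites identified by retention time versus synthetic standards. Single determination; controls lacked NADPH, protein or substrate.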

[7] = Kinetics of M1 formation by pooled HLMs; type: in vitro ADME, human
How it was run: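 Initial-rate conditions (<20% substrate consumption). Pooled microsomes at 0.02 mg/ml with substrate from 0.05 μM upward, in 250 μl. Equilibrated 5 min at 37°C, started with NADPH, run 3 min. M1 measured by LC/MS/MS. Mean of duplicates fitted to Michaelis-Menten by nonlinear regression, with an Eadie-Hofstee plot; CLint = Vmax/Km.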

recombinant human CYP1A1 = recombinant human CYP1A1 (Homo sapiens, UniProt P04798); experiment: DB289 consumption by recombinant CYP1A1; type: in vitro ADME; settings: 3.0 μM DB289, 50 pmol/ml P450, 15 min
Sequence of recombinant human CYP1A1 (P04798 whole entry): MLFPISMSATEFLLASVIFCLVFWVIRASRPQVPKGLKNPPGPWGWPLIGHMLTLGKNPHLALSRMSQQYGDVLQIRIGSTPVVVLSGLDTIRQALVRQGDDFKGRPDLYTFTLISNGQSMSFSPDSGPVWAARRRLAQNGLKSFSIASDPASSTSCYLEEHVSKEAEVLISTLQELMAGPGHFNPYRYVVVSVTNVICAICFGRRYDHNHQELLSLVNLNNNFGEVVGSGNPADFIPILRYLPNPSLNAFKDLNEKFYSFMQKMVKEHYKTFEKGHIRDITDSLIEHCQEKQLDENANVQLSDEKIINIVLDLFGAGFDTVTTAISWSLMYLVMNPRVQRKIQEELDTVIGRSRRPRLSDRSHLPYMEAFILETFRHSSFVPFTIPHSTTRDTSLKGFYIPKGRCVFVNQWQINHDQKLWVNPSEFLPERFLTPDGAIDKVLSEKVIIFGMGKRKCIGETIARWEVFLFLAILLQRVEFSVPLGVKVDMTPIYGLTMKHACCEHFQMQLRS
How it was run: as §1

Sequence of CYP2D6 (P10635 whole entry): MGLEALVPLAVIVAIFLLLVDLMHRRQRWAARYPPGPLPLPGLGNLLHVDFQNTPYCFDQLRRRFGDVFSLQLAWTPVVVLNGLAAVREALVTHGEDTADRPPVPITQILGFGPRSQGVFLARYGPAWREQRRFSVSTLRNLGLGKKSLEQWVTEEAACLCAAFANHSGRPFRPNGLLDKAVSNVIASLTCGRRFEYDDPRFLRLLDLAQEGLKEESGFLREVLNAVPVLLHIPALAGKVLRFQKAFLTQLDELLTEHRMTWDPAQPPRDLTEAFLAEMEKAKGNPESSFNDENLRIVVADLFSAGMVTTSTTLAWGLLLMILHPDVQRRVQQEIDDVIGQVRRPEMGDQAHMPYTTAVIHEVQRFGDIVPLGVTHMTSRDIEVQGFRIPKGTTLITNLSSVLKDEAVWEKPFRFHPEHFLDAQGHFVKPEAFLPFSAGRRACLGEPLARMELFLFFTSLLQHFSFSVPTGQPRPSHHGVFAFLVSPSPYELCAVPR

- percentage of substrate consumed (CYP2D6): 9%
- variation of rate of DB289 consumption among 10 individual HLMs [1]: 4 fold
- percentage of substrate consumed (recombinant human CYP3A5): 8%
- inhibition of CYP2A6 activity (CYP2A6 [2]): minimal to no inhibition
- percentage of substrate consumed (CYP2A6 [3]): less than 5%
- percentage of substrate consumed [4]: less than 5%
- percentage of substrate consumed (CYP2J2): 85%
- percentage of substrate consumed (recombinant human CYP2B6): less than 5%
- percentage of substrate consumed (recombinant CYP4F2): 98%
- percentage of substrate consumed (recombinant human CYP1A2): 61%
- half-life in pooled HLM [6]: 12 min
- time by which DB289 was completely consumed [6]: ≤ 120 min
- Vmax ([7]; DB289 O-demethylation in HLMs): 3770 pmol/min/mg protein
- Vmax ([7]; M1 formation, 0.02 mg/ml HLM, 3 min): 3.8 nmol/min/mg protein
- Vmax ([7]; M1 formation, 0.02 mg/ml HLM, 3 min, total P450): 10.5 nmol/min/nmol P450
- percentage of substrate consumed (recombinant human CYP1A1): 82%
SMILES: CON=C(N)c1ccc(-c2ccc(-c3ccc(C(N)=NOC)cc3)o2)cc1 [DB289, 2,5-bis(4-amidinophenyl)furan-bis-O-methylamidoxime]
- plasma protein binding [5]: high plasma protein-binding
